Experiment [1] deals with Muscarinic receptor M2 and M3 (Rattus norvegicus) (UniProt P08483+P10980). Briefly: Selectivity ratio of Ki for muscarinic M2 receptor in Sprague-Dawley rat left atria to Ki for muscarinic M3 receptor in Sprague-Dawley rat submandibulary gland.
Experiment [2] addresses T1, Muscarinic acetylcholine receptor M2 (Rattus norvegicus, UniProt P10980).
T1 sequence (P10980 whole entry): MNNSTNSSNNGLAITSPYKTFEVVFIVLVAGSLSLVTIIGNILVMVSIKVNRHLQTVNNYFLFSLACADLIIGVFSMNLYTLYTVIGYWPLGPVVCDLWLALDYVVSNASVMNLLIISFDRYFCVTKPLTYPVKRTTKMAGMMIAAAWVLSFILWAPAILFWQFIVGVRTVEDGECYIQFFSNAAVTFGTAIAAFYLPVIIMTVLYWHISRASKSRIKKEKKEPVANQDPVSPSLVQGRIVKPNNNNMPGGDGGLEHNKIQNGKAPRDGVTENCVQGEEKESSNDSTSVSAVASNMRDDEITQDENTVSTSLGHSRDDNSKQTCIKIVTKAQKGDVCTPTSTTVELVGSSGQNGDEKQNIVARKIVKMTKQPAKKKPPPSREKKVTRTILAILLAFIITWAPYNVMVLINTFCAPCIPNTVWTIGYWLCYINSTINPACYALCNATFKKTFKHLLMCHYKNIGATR
As to the kind of experiment: Displacement of [3H]NMS from muscarinic M2 receptor in Sprague-Dawley rat left atria after 60 mins. The essentials:
(§1)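 Membranes from male SD rat (220–250 g) left atria (M2) or submandibulary glands (M3). Tissue homogenised in ice-cold 0.32 M sucrose/50 mM Tris pH 7.4, then spun at 1000g and 20000g, all steps at 4 °C. Membranes (0.1 mg protein) incubated 60 min at 37 °C with 0.4 nM [3H]NMS plus increasing test concentrations. Filtration read-out. IC50 converted to Ki by Cheng–Prusoff, mean SEM.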
A general note: In a radioligand displacement assay an active substance lowers the binding of a labelled ligand.

Experiment [3] deals with Muscarinic acetylcholine receptor M3 (Cavia porcellus, UniProt Q8VH26). Briefly: Antagonist activity at muscarinic M3 receptor in guinea pig ilea assessed as inhibition of carbachol-induced contraction. Particulars: read-out: pA2 (converted). An outline of the steps: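 Ileal strips (1.5 cm) in 10 ml baths of Kreb's solution under 1000 mg load, equilibrated 30 min with fluid changed every 15 min. Isotonic recording. Cumulative carbachol curve with roughly 3-fold steps, each added once the prior response was steady. Responses expressed as % of control maximum. Antagonist at three concentrations. pA2 by Schild analysis.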
Sequence of Muscarinic acetylcholine receptor M3 (Cavia porcellus, UniProt Q8VH26) (Q8VH26 whole entry): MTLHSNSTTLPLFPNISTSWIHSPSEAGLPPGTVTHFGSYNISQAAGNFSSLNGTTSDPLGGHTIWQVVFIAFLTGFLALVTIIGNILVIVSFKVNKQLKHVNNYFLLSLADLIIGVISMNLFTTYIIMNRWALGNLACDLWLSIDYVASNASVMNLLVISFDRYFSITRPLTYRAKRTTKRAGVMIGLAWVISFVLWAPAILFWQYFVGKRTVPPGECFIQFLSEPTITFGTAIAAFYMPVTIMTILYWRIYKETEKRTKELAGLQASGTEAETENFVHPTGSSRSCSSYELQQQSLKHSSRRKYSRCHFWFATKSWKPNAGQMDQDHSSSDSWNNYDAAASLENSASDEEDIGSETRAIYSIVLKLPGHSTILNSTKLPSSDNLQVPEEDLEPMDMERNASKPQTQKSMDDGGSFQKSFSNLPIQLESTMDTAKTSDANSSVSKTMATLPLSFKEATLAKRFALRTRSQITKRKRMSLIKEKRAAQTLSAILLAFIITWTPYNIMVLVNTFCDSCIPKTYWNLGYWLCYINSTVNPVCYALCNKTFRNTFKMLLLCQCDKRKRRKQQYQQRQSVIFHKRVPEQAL

A further experiment deals with T2, Muscarinic receptor 2 (Cavia porcellus, UniProt Q8VH27).
T2 sequence (Q8VH27 whole entry): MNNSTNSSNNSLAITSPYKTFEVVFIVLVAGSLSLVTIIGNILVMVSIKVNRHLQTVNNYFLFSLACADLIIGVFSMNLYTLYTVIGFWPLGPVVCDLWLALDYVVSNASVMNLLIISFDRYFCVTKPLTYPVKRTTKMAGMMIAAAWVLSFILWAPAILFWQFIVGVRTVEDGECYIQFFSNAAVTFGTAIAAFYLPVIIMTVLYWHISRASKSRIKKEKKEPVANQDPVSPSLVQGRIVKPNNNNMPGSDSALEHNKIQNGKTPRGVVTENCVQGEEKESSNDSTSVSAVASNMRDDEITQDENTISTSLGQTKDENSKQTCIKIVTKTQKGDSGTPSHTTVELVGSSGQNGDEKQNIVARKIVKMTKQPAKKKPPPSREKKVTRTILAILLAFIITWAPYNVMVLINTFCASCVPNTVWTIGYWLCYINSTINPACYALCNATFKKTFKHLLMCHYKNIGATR
As to the kind of experiment: Antagonist activity at muscarinic M2 receptor in guinea pig left atria assessed as inhibition of carbachol-induced […]. Particulars: read-out: pA2 (converted). An outline of the steps:
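Isolated left atria in Kreb's solution under 500 mg tension, stabilised 45 min, then electrically paced (2 Hz, 6 ms, 10 V square-wave submaximal pulses). Inotropic response recorded isometrically. Cumulative carbachol curves expressed as % of contraction before agonist. Antagonist tested at two or three concentrations. pA2 obtained by Schild analysis.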

In experiment [4] the target is Muscarinic acetylcholine receptor M3 (Rattus norvegicus, UniProt P08483). As to the kind of experiment: Displacement of [3H]NMS from muscarinic M3 receptor in Sprague-Dawley rat submandibulary gland after 60 mins. The essentials:
as §1

The record followed here is ChEMBL document CHEMBL2321697, “The effect of absolute configuration on activity, subtype selectivity (M3/M2) of 3α-acyloxy-6β-acetoxyltropane derivatives as muscarinic M3 receptor antagonists” (Bioorg Med Chem, 2013).

Broadly, the pKi is the negative decadic logarithm of the Ki, by convention in mol/L. A higher pKi goes with a low Ki.

pKi: −log10 of the molar value.

Sequence of Muscarinic receptor M2 and M3 (Rattus norvegicus) (P08483 whole entry, looked up, one chain of several): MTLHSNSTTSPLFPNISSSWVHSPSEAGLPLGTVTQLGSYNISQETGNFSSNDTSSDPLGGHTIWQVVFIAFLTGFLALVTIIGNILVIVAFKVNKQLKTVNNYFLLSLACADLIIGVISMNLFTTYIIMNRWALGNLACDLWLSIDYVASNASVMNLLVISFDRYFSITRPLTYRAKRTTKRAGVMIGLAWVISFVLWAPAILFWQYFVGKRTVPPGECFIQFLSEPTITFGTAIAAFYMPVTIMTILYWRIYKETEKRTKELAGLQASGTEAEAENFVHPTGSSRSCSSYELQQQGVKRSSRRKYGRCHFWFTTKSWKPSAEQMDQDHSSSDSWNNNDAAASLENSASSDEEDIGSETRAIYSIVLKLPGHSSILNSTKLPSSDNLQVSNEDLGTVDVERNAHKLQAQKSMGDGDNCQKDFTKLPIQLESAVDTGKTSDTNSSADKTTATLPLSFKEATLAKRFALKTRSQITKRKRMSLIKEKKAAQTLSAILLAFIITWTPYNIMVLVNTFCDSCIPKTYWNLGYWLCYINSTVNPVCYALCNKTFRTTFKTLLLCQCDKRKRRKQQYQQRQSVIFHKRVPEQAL
Sequence of Muscarinic acetylcholine receptor M3 (Rattus norvegicus, UniProt P08483) (P08483 whole entry): as the sequence (P08483 whole entry, looked up, one chain of several) above

With `CC(=O)O[C@H]1C[C@@H]2C[C@@H](OC(=O)c3ccccc3Cl)C[C@@H]1N2C`, the Ratio Ki in experiment [1] is 6.3. The pKi in experiment [2] was 5.06; in experiment [4] it was 5.85. Moreover, the Kb is 0.275 µM in experiment [3] and 0.631 µM at Muscarinic receptor 2.
The like results for `CC(=O)O[C@H]1C[C@@H]2C[C@@H](OC(=O)c3ccccc3[N+](=O)[O-])C[C@@H]1N2C` were, in that order, 2.6, 5.01, 5.43, 0.389 µM and 0.851 µM.
Regarding `CC(=O)O[C@@H]1C[C@@H]2C[C@H](OC(=O)c3ccccc3[N+](=O)[O-])C[C@@H]1N2C`, the Ratio Ki in experiment [1] was 1.3. For the same compound, the figures for the negative logarithm of the Ki (pKi) in experiment [2] and in experiment [4] were 4.08 and 4.18, respectively.
As for `CC(=O)O[C@@H]1C[C@@H]2C[C@H](OC(=O)c3ccccc3Cl)C[C@@H]1N2C`, the Ratio Ki in experiment [1] is 1.1. The pKi was 4.02 in experiment [2] and 4.08 in experiment [4].
In the same order, the values of `CC(=O)O[C@@H]1C[C@@H]2C[C@H](OC(=O)c3ccccc3)C[C@@H]1N2C` are 1.1, 4.11 and 4.15.
On to `CC(=O)O[C@H]1C[C@@H]2C[C@@H](OC(=O)Cc3ccccc3)C[C@@H]1N2C`, for which the Ratio Ki in experiment [1] came out at 13. Moreover, the values for the pKi in experiment [2] and in experiment [4] were 4.92 and 6.04, respectively. Further, the Kb in experiment [3] is 0.123 µM; at Muscarinic receptor 2 it was 1.1 µM.
In the same order, the values of `CC(=O)O[C@H]1C[C@@H]2C[C@@H](OC(=O)c3ccccc3)C[C@@H]1N2C` are 4, 4.97, 5.57, 0.309 µM and 1.32 µM.
Take `CC(=O)O[C@@H]1C[C@@H]2C[C@H](OC(=O)Cc3ccccc3)C[C@@H]1N2C`: in experiment [1], the Ratio Ki worked out at 0.9. Besides, the pKi in experiment [2] was 4.07; in experiment [4], 4.02.
